Data on 1 substance can be found in publication PMC11867109 (Chemical Science, 2025).

No end group written: not given here.

For one data set, the system named is human red blood cells. The experiment in a line: Hemolysis assay. The class given is cell-based. The note with it: hRBC, at 64 μg mL^−1 peptide; mean ± SD. In short, it runs like this:
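Human red blood cells exposed to two-fold serial dilutions of test peptide, with 4096 µg mL⁻¹ as the assay's upper concentration limit. HC10 is interpolated continuously from the dilution series. Values are means of three independent experiments, each with at least two technical duplicates, with standard deviation.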

Data set [1] in a line: Helicity and helical rigidity by circular dichroism. The note with it: ratio between molar ellipticity in 15% TFE and in 100% TFE. It is filed as physicochemical. A general note: Circular dichroism is the unequal absorption of left and right circularly polarised light.

Regarding GLFDIIKKIAESF-NH2 [Aurein 1.2], the hemolysis in the data set with human red blood cells was 37.2 ± 1.8%. Moreover, in data set [1], the “Helical rigidity % ± SD” value was determined as 102 ± 2%.
